# RGS4 block – RGS4 inhibitors, primary screen, cell-based, HEK293 M3R inducible RGS4, calcium flux. 310,000 tested, 0.45% active. Fluo-4 calcium flux; stronger effect = higher value; triggered by carbachol at its EC20. AID 463165, 2010. Regulator of G-protein signaling 4 (Homo sapiens), P49798. B-score at 10 µM;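 active = B-score, a plate-corrected calcium signal, over three deviations above library mean, with baseline fluorescence within five deviations of library mean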;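 also: RGS4 expression induced by doxycycline in cells with stable M3 receptor; B-score is computed from the integrated fluorescence ratio over baseline after carbachol; higher B-score means a larger calcium signal and so more RGS4 inhibition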
# Target sequence (P49798 whole entry, looked up): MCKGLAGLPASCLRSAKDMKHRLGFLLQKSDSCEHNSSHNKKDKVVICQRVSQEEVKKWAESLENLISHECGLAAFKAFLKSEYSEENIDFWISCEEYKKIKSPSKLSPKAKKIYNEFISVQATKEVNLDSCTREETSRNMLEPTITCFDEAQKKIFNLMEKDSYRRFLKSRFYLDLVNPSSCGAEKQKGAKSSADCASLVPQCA
# MrgX1 antagonist – antagonists of human MrgX1 receptor, primary screen, HEK293 cells, Fluo-4 calcium flux; BAM8-22 antagonism; stronger effect = lower value; B-score at 10 µM; 310,000 tested, 1.3% active; AID 588676, 2011;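 active = calcium-response B-score plate-corrected more than 3 library SD below zero, starting fluorescence within 5 deviations, no agonist response on first addition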;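 also: peak minus trough fluorescence over baseline after final BAM8-22 challenge near maximal dose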
# Target sequence (Q96LB2 whole entry, looked up): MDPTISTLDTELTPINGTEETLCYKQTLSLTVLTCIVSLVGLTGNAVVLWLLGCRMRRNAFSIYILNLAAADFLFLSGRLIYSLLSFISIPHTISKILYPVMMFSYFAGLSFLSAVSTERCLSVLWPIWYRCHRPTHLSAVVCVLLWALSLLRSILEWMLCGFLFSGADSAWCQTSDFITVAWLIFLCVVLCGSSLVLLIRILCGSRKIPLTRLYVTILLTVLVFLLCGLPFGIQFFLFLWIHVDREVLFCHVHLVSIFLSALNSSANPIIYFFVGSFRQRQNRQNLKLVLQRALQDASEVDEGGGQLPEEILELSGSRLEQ
# RGS4 act – RGS4 potentiators or activators, primary screen, cell-based, HEK293 M3R inducible RGS4, calcium flux; carbachol calcium flux Fluo4; stronger effect = lower value; B-score at 10 µM; 310,000 tested, 0.92% active; AID 463111, 2010;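 active = B-score of the integrated calcium signal more than 4 SD below the library mean, with starting fluorescence not abnormally high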;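 also: negative B-score means reduced calcium response which marks RGS4 activation or potentiation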
#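 Assay system: Inducible-RGS4 HEK293 cells carrying M3 receptor | Schedule: Compound preincubation 20 min at room temperature before agonist | Signal: Kinetic calcium fluorescence imaging with Fluo4-AM dye, 2 µM | Read-out basis: B score from integrated fluorescence ratio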
# MrgX1 PAM – positive allosteric modulators of MrgX1, primary screen, HEK293 cells, Fluo-4 calcium flux | B-score at 10 µM | 310,000 tested, 0.63% active | FDSS; stronger effect = higher value | Mas-related G-protein coupled receptor member X1 (Homo sapiens), Q96LB2;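 active = plate-corrected calcium response at least 3 library SD above typical, normal starting fluorescence, not activating the receptor alone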;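 also: compound read alongside a low EC10 to EC30 dose of BAM8-22 agonist; peak minus trough fluorescence over baseline measured at the second addition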
# MrgX1 ag – agonists of human MrgX1 receptor, primary screen, HEK293 cells, Fluo-4 calcium flux | Mas-related G-protein coupled receptor member X1 (Homo sapiens), Q96LB2 | Fluo-4 calcium fluorescence, agonist mode; stronger effect = higher value | B-score at 10 µM | 310,000 tested, 0.44% active | AID 588627, 2011;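 active = calcium response B-score plate-corrected fluorescence ratio at least 3 library SD, with starting fluorescence B-score inside 5 SD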
#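 Material: HEK293 cells stably expressing human MrgX1 receptor | Quantity: 15,000 cells per well | Times: Cells plated overnight, dye loaded 0.5 h 37 °C, 0.5 h room temperature | Measured by: Kinetic Fluo-4 NW fluorescence of intracellular calcium | Control set: Positive and negative controls per plate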
# RGS4 block valid – enhanced carbachol calcium response, M3R/RGS4 cells, RGS4 inhibitor project, cell-based, validation screen, HEK293 M3R/RGS4, calcium flux | calcium response, % at 10 µM | carbachol calcium Fluo-4 fluorescence; carbachol added at its EC20; 0 = buffer wells, 100 = carbachol control | 1,700 tested, 65% active | shares compounds with RGS4 block;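 active = duplicate-averaged calcium response above the buffer-only control mean plus 5 SD of those controls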;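 also: integrated fluorescence ratio F max minus min over baseline F0; higher response in RGS4-induced cells means RGS4 inhibition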
# M3R Ca ctr – carbachol calcium response in non-induced M3R cells, confirmation, counter-screen for RGS4 inhibitor project, cell-based, HEK293 M3R; shares compounds with RGS4 block; carbachol calcium Fluo-4; submaximal (EC20) carbachol stimulus; buffer wells 0%, carbachol control wells 100%; activity (percent), % at 10 µM; 1,900 tested, 20% active; AID 493000, 2010; call rule not given here;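 also: RGS4 induction absent so cells express M3R without RGS4; higher means more calcium signal and flags a non-specific hit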
# M3R basal Ca ctr – second counter-screen for RGS4 inhibitors: non-induced cells without carbachol; HEK293 M3R/RGS4 non-induced, Fluo-4 calcium, no carbachol; normalised: buffer wells 0%, carbachol wells 100%; calcium response (agonist-mode artifact), % at 10 µM; AID 493001; shares compounds with RGS4 block; 1,900 tested, 22% active;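 active = duplicate-averaged calcium rise in uninduced cells above buffer wells' mean plus 5 SD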
# Numbers without * were called inactive; i = inactive; . = no result given. A selection: hits, their analogues and other compounds. The true share with any hit is near 3.5%.
SMILES,RGS4 block,MrgX1 antagonist,RGS4 act,MrgX1 PAM,MrgX1 ag,RGS4 block valid,M3R Ca ctr,M3R basal Ca ctr
CNc1nc(N)c([N+](=O)[O-])c(Nc2ccccc2OC)n1,11*,i,i,i,i,12%*,44%*,i
O=C(/C=C/c1ccccn1)c1cc(Cl)cc(Cl)c1O,15*,i,i,i,i,26%*,64%*,i
Cc1ccc(S(=O)(=O)/N=C(\Sc2ccccc2)c2ccccc2)cc1,22*,i,i,i,i,22%*,i,26%*
N#Cc1c(NCCN)nc(-c2ccco2)c2c1CCCC2,i,i,i,i,i,.,.,.
CCOC(=O)[C@@H]1[C@H]2COc3cc(OC)ccc3[C@@H]2N2C(=O)N(c3ccc(Cl)cc3)C(=O)[C@@]12C,i,i,i,i,i,i,i,i
CCCn1nnc(NCc2ccc(OCc3cccs3)c(OC)c2)n1,i,i,i,i,i,.,.,.
COc1ccc(/C=C/C(=O)OCC(=O)Nc2ccc3[nH]c(=O)[nH]c3c2)cc1OC,i,i,i,i,i,.,.,.
COc1ccc2cc(CN(CCc3ccccc3)Cc3nnnn3Cc3ccco3)c(=O)[nH]c2c1,i,i,i,i,i,.,.,.
O=c1c2ccccc2nc(/C=C/c2ccc([N+](=O)[O-])cc2)n1CCCO,i,i,i,i,i,.,.,.
Cc1cccc2sc(NNC(=O)c3ccc(S(=O)(=O)N4CCCC(C)C4)cc3)nc12 (configuration not stated),i,i,i,i,i,i,i,i
O=c1c2ccccc2nc2c3ccccc3c(NCc3ccco3)nn12,4.9*,i,i,i,i,i,i,i
Cc1nn(-c2ccccc2)c2c1C(c1ccc([N+](=O)[O-])cc1)C(C#N)=C(N)O2 (configuration not stated),i,i,i,i,i,.,.,.
CCOC(=O)CSC1=NC(=O)/C(=C\c2ccc(Cl)cc2)S1,i,i,i,i,i,i,i,18%*
CCn1c(COc2ccc(OC)cc2)nc2ccccc21,i,i,i,i,i,.,.,.
C=CC(C)(C)c1c(O)c(CC=C(C)C)c(O)c2c(=O)c3ccc(O)c(O)c3oc12,6*,i,i,i,i,9.5%*,i,i
CSc1ccccc1NC(=S)NC1CCCCC1,i,i,i,i,i,.,.,.
C=CCNC(=O)C(=O)NCC1CCCN1S(=O)(=O)c1cccs1 (configuration not stated),i,i,i,i,i,.,.,.
COCCNS(=O)(=O)c1ccc(C)c(C)c1C,i,i,i,i,i,.,.,.
O=C(CN1c2ccccc2S(=O)(=O)c2ccccc21)Nc1ccccc1F,i,i,i,i,i,.,.,.
O=C(COC(=O)CCN=C1NS(=O)(=O)c2ccccc21)NNC(=O)c1ccccc1,i,i,i,i,i,.,.,.
NC(=S)N/N=C/c1ccc2cccc(OCc3ccccc3)c2n1,i,i,i,i,i,.,.,.
Cc1ccc(NC(=O)CNC(=O)Cn2cnc3sc(C)c(C)c3c2=O)cc1F,6.9*,i,i,i,i,19%*,48%*,i
COc1cc(/C=C(/C(=O)c2cccs2)c2nc3ccccc3[nH]2)ccc1O,9.2*,i,i,i,i,18%*,i,i
Cc1ccc2occ(/C=N/NC(N)=S)c(=O)c2c1,11*,i,i,i,i,54%*,66%*,i
CCOc1cc(CNc2ccc(S(N)(=O)=O)cc2)cc(Cl)c1OC,i,i,i,i,i,.,.,.
SMILES,RGS4 block,MrgX1 antagonist,RGS4 act,MrgX1 PAM,MrgX1 ag,RGS4 block valid,M3R Ca ctr,M3R basal Ca ctr
O=C(N/N=C/c1cc([N+](=O)[O-])ccc1O)NC12CC3CC(CC(C3)C1)C2,7.9*,i,i,i,i,12%*,i,i
CCOC(=O)N1CCN(C(=S)NC(=O)c2ccc(F)c(F)c2)CC1,i,i,i,i,i,.,.,.
CC(=O)N1CC(=O)N=C1SCC(=O)Nc1nc(-c2ccccc2)c(-c2ccccc2)s1,8.7*,i,i,i,i,29%*,i,i
CCOC(=O)C1CCN(Cc2nc3ccccc3c(=O)n2-c2ccc(OCC)cc2)CC1,6.1*,.,i,.,.,6.5%*,i,i
Cc1cc(C)cc(NC2=NCC(=O)N2Cc2ccccc2)c1,5.3*,i,i,i,i,i,i,i
OC(COCCOc1ccc(Br)cc1)CN1CCCCC1 (configuration not stated),i,i,i,i,i,.,.,.
O=C(CSc1ccc(-c2ccc(Cl)cc2)nn1)N1CCCc2ccccc21,i,i,i,i,i,.,.,.
COc1ccccc1-c1c(-c2ccc(O)cc2O)n[nH]c1C(F)(F)F,11*,i,i,i,i,40%*,33%*,i
CCN(CC(=O)NC(C)C)Cc1nc2c(Br)cc(Br)cc2c(=O)[nH]1,5*,i,i,i,i,25%*,i,12%*
N#C/C(=C/c1cccc(O)c1)C(=O)NCc1ccc(Cl)cc1,5.9*,i,i,i,i,80%*,73%*,i
c1ccc(COc2ccc(OCCN3CCCC3)cc2)cc1,i,i,i,i,i,.,.,.
Cc1ccc([N+](=O)[O-])cc1N(CC(=O)Nc1ccc(S(=O)(=O)Nc2cccc(C(F)(F)F)c2)cc1)S(C)(=O)=O,7.2*,i,i,i,i,22%*,i,i

# Screening results deposited in PubChem by Johns Hopkins Ion Channel Center.
